In one assay the target is Histone deacetylase. As to the kind of experiment: Inhibition of class 1 HDAC (unknown origin). Format: protein assay, Homo sapiens.
Assay [1] is described as follows: Selectivity index, ratio of IC50 for mouse HDAC6 to IC50 for human HDAC1. In outline: (§1)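 FLAG-tagged HDAC1 or HDAC6 was expressed in cells grown 24 h in DMEM, then lysed in Tris/NaCl/EDTA/NP40 buffer. The enzyme was immunoprecipitated with anti-FLAG M2 and eluted with FLAG peptide. It was incubated with Ac-KGLGK(Ac)-MCA (2 mM stock) and 100 μM DTT at 37 °C for 30 min, then trypsin at 37 °C for 15 min. AMC fluorescence was read. IC50 is the mean±SD of ≥3 curves. The ratios are computed from these IC50s.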

The target of assay [2] is Histone deacetylase 1 (Homo sapiens) (UniProt Q13547). The assay is described as follows: Ratio of FK228 IC50 to compound IC50 for human HDAC1 using Ac-KGLGK(Ac)-MCA as substrate after 30 mins by fluorescence assay. In outline:
as §1

The target of assay [3] is Protein deacetylase HDAC6 (Mus musculus, UniProt Q9Z2V5). The assay is described as follows: Inhibition of mouse HDAC6 using Ac-KGLGK(Ac)-MCA as substrate after 30 mins by fluorescence assay.
Chain of Protein deacetylase HDAC6 (Q9Z2V5 whole entry): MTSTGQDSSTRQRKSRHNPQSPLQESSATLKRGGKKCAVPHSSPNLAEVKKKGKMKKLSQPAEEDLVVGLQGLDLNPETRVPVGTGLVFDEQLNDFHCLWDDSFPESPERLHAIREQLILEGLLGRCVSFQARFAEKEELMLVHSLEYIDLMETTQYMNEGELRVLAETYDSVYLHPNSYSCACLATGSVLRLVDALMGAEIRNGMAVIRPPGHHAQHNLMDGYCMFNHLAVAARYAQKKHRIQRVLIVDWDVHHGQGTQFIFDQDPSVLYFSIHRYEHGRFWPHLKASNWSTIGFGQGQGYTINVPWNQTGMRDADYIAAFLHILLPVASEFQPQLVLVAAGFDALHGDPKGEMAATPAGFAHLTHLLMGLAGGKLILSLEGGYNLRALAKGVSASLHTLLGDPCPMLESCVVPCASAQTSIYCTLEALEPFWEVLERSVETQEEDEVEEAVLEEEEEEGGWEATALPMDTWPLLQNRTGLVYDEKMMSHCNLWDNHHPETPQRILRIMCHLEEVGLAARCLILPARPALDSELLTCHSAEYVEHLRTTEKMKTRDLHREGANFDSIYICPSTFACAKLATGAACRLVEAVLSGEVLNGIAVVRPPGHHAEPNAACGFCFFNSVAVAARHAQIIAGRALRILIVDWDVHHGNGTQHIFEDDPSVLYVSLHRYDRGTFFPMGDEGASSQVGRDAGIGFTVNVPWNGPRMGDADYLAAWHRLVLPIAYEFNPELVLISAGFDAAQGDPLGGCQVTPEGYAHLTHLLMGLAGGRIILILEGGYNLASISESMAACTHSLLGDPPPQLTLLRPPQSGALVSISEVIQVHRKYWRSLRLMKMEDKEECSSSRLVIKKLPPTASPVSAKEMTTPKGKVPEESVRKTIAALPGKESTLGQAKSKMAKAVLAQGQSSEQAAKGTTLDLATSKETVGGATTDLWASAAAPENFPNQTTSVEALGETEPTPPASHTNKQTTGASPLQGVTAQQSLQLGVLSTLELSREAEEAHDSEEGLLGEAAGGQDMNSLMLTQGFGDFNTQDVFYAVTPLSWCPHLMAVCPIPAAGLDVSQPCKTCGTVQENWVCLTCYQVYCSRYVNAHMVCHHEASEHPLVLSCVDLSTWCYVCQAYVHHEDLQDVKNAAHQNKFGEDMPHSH
The next assay has as its system PC-3. The assay is described as follows: Growth inhibition of human PC3 cells by sulforhodamine B colorimetric method. The format is functional. In outline:
(§2)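 Tested in a human cancer cell line panel. Five concentrations were used per compound, spanning either 10^-10–10^-6 M or 10^-8–10^-4 M. Growth was read by sulforhodamine B colorimetry.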
(In general: In SRB staining, fixed cells bind dye roughly in proportion to their protein.)

A further assay concerns DU-145. The assay is described as follows: Growth inhibition of human DU145 cells by sulforhodamine B colorimetric method. The format is functional. The method in brief: as §2
The next assay relates to MKN-45. As to the kind of experiment: Growth inhibition of human MKN45 cells by sulforhodamine B colorimetric method. The format is functional. The method in brief: as §2
In another assay the test system is MKN-74. As to the kind of experiment: Growth inhibition of human MKN74 cells by sulforhodamine B colorimetric method. The format is functional. In outline: as §2
The test system of a further assay is MKN-28. As to the kind of experiment: Growth inhibition of human MKN28 cells by sulforhodamine B colorimetric method. The format is functional. In outline:
as §2

A further assay has as its system MKN-7. As to the kind of experiment: Growth inhibition of human MKN7 cells by sulforhodamine B colorimetric method. Format: functional. In outline: as §2
In a further assay the test system is St-4. The assay is described as follows: Growth inhibition of human St-4 cells by sulforhodamine B colorimetric method. Format: functional. The method in brief: as §2
A short description of assay [4]: Growth inhibition of human MKN1 cells by sulforhodamine B colorimetric method. Format: functional. As to conditions: MKN-1. In outline: as §2
A short description of assay [5]: Growth inhibition of human RXF631L cells by sulforhodamine B colorimetric method. As to conditions: RXF 631. The format is functional. The method in brief: as §2
The subject of a further assay is ACHN. As to the kind of experiment: Growth inhibition of human ACHN cells by sulforhodamine B colorimetric method. The format is functional. The method in brief:
as §2

The test system of another assay is SK-OV-3. The assay is described as follows: Growth inhibition of human SKOV3 cells by sulforhodamine B colorimetric method. Format: functional. In outline: as §2
The subject of another assay is OVCAR-5. The assay is described as follows: Growth inhibition of human OVCAR5 cells by sulforhodamine B colorimetric method. Format: functional. In outline:
as §2

For the next assay, the system named is OVCAR-8. The assay is described as follows: Growth inhibition of human OVCAR8 cells by sulforhodamine B colorimetric method. Format: functional. In outline: as §2
For another assay, the system named is OVCAR-4. As to the kind of experiment: Growth inhibition of human OVCAR4 cells by sulforhodamine B colorimetric method. The format is functional. The method in brief: as §2
The test system of the next assay is LOX IMVI. The assay is described as follows: Growth inhibition of human LOXIMVI cells by sulforhodamine B colorimetric method. The format is functional. The method in brief: as §2
The subject of a further assay is OVCAR-3. The assay is described as follows: Growth inhibition of human OVCAR3 cells by sulforhodamine B colorimetric method. The format is functional. The method in brief:
as §2

The subject of the next assay is DMS-273. As to the kind of experiment: Growth inhibition of human DMS273 cells by sulforhodamine B colorimetric method. Format: functional. In outline: as §2
The next assay deals with DMS-114. The assay is described as follows: Growth inhibition of human DMS114 cells by sulforhodamine B colorimetric method. Format: functional. In outline: as §2
A further assay relates to NCI-H460. The assay is described as follows: Growth inhibition of human NCI-H460 cells by sulforhodamine B colorimetric method. The format is functional. The method in brief: as §2
In another assay the test system is A549. As to the kind of experiment: Growth inhibition of human A549 cells by sulforhodamine B colorimetric method. Format: functional. The method in brief: as §2
The subject of a further assay is NCI-H522. The assay is described as follows: Growth inhibition of human NCI-H522 cells by sulforhodamine B colorimetric method. Format: functional. In outline:
as §2

The test system of the next assay is NCI-H23. The assay is described as follows: Growth inhibition of human NCI-H23 cells by sulforhodamine B colorimetric method. Format: functional. In outline:
as §2

A further assay has as its system NCI-H226. The assay is described as follows: Growth inhibition of human NCI-H226 cells by sulforhodamine B colorimetric method. Format: functional. The method in brief: as §2
In another assay the test system is HCT-116. As to the kind of experiment: Growth inhibition of human HCT116 cells by sulforhodamine B colorimetric method. The format is functional. The method in brief: as §2
Another assay relates to HT-29. The assay is described as follows: Growth inhibition of human HT-29 cells by sulforhodamine B colorimetric method. The format is functional. The method in brief: as §2
Another assay deals with HCT-15. The assay is described as follows: Growth inhibition of human HCT15 cells by sulforhodamine B colorimetric method. The format is functional. The method in brief: as §2
Assay [6] can be described thus: Growth inhibition of human HCC2998 cells by sulforhodamine B colorimetric method. Format: functional. As to conditions: HCC 2998. In outline:
as §2

Another assay relates to KM12. The assay is described as follows: Growth inhibition of human KM12 cells by sulforhodamine B colorimetric method. Format: functional. The method in brief:
as §2

In another assay the test system is SNB-78. The assay is described as follows: Growth inhibition of human SNB78 cells by sulforhodamine B colorimetric method. The format is functional. The method in brief: as §2
The subject of a further assay is SNB-75. As to the kind of experiment: Growth inhibition of human SNB75 cells by sulforhodamine B colorimetric method. The format is functional. The method in brief: as §2
The subject of a further assay is SF-539. As to the kind of experiment: Growth inhibition of human SF539 cells by sulforhodamine B colorimetric method. Format: functional. The method in brief:
as §2

In another assay the test system is SF-295. As to the kind of experiment: Growth inhibition of human SF295 cells by sulforhodamine B colorimetric method. The format is functional. In outline: as §2
A further assay concerns U-251. As to the kind of experiment: Growth inhibition of human U251 cells by sulforhodamine B colorimetric method. The format is functional. In outline:
as §2

A further assay concerns SF-268. As to the kind of experiment: Growth inhibition of human SF268 cells by sulforhodamine B colorimetric method. The format is functional. In outline: as §2
The test system of another assay is MDA-MB-231. The assay is described as follows: Growth inhibition of human MDA-MB-231 cells by sulforhodamine B colorimetric method. Format: functional. In outline:
as §2

The next assay has as its system MCF7. The assay is described as follows: Growth inhibition of human MCF7 cells by sulforhodamine B colorimetric method. Format: functional. The method in brief:
as §2

A short description of assay [7]: Growth inhibition of human HBC5 cells by sulforhodamine B colorimetric method. Format: functional. The method in brief: as §2
A short description of assay [8]: Growth inhibition of human BSY1 cells by sulforhodamine B colorimetric method. Format: functional. As to conditions: BSY-1. In outline:
as §2

Assay [9] is described as follows: Growth inhibition of human HBC4 cells by sulforhodamine B colorimetric method. The format is functional. The method in brief:
as §2

SMILES strings stand for the structures.

Chain of Histone deacetylase 1 (Homo sapiens) (Q13547 whole entry): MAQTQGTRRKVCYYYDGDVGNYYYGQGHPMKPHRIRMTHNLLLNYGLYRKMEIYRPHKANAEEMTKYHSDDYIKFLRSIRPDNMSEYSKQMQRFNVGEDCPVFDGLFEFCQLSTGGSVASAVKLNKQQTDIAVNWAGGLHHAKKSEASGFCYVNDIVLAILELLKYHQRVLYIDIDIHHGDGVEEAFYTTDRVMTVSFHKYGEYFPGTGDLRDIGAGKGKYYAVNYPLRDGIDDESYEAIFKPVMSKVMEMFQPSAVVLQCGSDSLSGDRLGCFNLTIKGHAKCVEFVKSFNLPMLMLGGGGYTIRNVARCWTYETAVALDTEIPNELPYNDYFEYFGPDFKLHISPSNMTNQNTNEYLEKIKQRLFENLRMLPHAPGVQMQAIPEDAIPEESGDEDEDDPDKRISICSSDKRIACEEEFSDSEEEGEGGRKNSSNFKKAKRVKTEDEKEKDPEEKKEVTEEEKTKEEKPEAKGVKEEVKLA

A word on the IC50: it is the point on the concentration scale where inhibition reaches its midpoint. A low value points to inhibition by little substance. Turning to `CCC(C)[C@H]1NC(=O)[C@H]2CSSCC/C=C/[C@H](CC(=O)N[C@H](C)C(=O)N2)OC(=O)C[C@@H]1O` (stereo partly drawn) [spiruchostatin B], at Histone deacetylase, the IC50 was determined as 2.2 nM.

One may read the GI50 as the concentration giving 50% growth inhibition. The low end stands for greater sensitivity of the cells, the high end for lower sensitivity of the cells. `CC(C)[C@H]1NC(=O)[C@H]2CSSCC/C=C/[C@H](CC(=O)N[C@H](C(C)C)C(=O)N2)OC(=O)C[C@@H]1O` [spiruchostatin D]: the Ratio IC50 came out at 320 in assay [1] and 3 in assay [2]. For the same molecule, in assay [3], inhibition was half-maximal at 240 nM (IC50). In addition, the GI50 with PC-3 is 8.7 nM; with DU-145, 4 nM; in the assay with MKN-45 it was 9.6 nM; in the assay on MKN-74 it was 2.9 nM; in the assay with MKN-28, 9.5 nM; with MKN-7, 5.8 nM. The GI50 with St-4 worked out at 16 nM; in assay [4], 2 nM; in assay [5], 5.9 nM; in the assay with ACHN it was 21 nM; in the assay with SK-OV-3, 2.3 nM; with OVCAR-5 it was 1.2 nM. In addition, the GI50 with OVCAR-8 worked out at 2.7 nM; in the assay on OVCAR-4, 4.7 nM; in the assay on LOX IMVI, 1.8 nM; in the assay with OVCAR-3, 2.2 nM; in the assay on DMS-273 it was 5.1 nM; in the assay on DMS-114, 3.6 nM. Moreover, the GI50 was 2.8 nM in the assay with NCI-H460; 0.97 nM in the assay with A549; 0.39 nM with NCI-H522; 2.5 nM in the assay on NCI-H23; 4 nM in the assay on NCI-H226; 1.3 nM in the assay with HCT-116. Besides, the 50% growth inhibitory concentration (GI50) in the assay with HT-29 came to 2.2 nM; in the assay with HCT-15, 210 nM; in [6], 1.5 nM; in the assay on KM12, 2.6 nM; with SNB-78 it was 41 nM; in the assay on SNB-75, 1.9 nM. In addition, the GI50 with SF-539 is 0.58 nM; in the assay on SF-295, 5.1 nM; in the assay on U-251, 2.7 nM; with SF-268, 3.5 nM; with MDA-MB-231, 1.7 nM; in the assay with MCF7, 2.9 nM. The concentration for 50% growth inhibition (GI50) in assay [7] stood at 18 nM; in assay [8], 5.2 nM; in assay [9], 4.1 nM.
